Assay results: ChEMBL document CHEMBL1124891, “Azulene derivatives: new non-prostanoid thromboxane A2 receptor antagonists” (J Med Chem, 1990)

Columns and labels:
Format in all cases: functional
Oryctolagus cuniculus [1] = species on record: Oryctolagus cuniculus; test: Tested for the concentration that cause 50% inhibition of the maximum aggregation with rabbit platelet-rich plasma induced by 2.5 x 10 E -6 M of U-46619
How it was run: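 Rabbit blood drawn from carotid artery into 3.18% trisodium citrate (1/10 volume). PRP from 300 g spin for 15 min; PPP from 1000g spin for 20 min, used as 100% transmission reference. PRP warmed 2 min at 37 °C, compound or vehicle added, 2 min later 2.5×10^-6 M U-46619. Turbidimetric (Born) aggregometry; IC50 as 50% inhibition of maximum aggregation.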

Oryctolagus cuniculus [2] = species on record: Oryctolagus cuniculus; test: Tested for the concentration that causes 50% relaxation when contraction in rabbit aorta was induced by 3 x 10 E -8 M of U-46619.
How it was run: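 Rabbit thoracic aorta strips held at 37 °C in oxygenated (95% O2/5% CO2) bicarbonate salt solution with dextrose, resting tension 1.5 g, equilibrated 1 h. Isometric tension recorded via force transducer. Once contraction to 3×10^-8 M U-46619 plateaued, compound added cumulatively. Concentration giving 50% relaxation of maximal U-46619-induced tension change obtained by regression of concentration–relaxation curve.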

[3] = Selectivity index is the […] between the IC50 values in the aggregation and contraction assays
How it was run: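 Index for τ-receptor computed as […] between IC50 in rabbit PRP aggregation (2.5×10^-6 M U-46619) and IC50 for relaxing rabbit aorta contracted by 3×10^-8 M U-46619.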

SMILES	IC50 (Oryctolagus cuniculus [1]) [µM]	IC50 (Oryctolagus cuniculus [2]) [µM]	Selectivity index [3]
CC(C)c1ccc2c(CCNS(=O)(=O)c3ccccc3)cc(C(=O)O)c-2cc1	> 100	14	> 7
CC(C)c1ccc2c(CCCCNS(=O)(=O)c3ccc(Cl)cc3)cc(C(=O)O)c-2cc1	> 100	0.15	> 667
COc1ccc(S(=O)(=O)NCCCCc2cc(S(=O)(=O)O)c3ccc(C(C)C)ccc2-3)cc1	64	0.097	660
COc1ccc(S(=O)(=O)NCCCCc2cc(C(=O)O)c3ccc(C(C)C)ccc2-3)cc1	> 100	0.43	> 233
O=C(O)COc1ccc(CCNS(=O)(=O)c2ccccc2)cc1 [SULOTROBAN]	7.1	1.3	5
CC(C)c1ccc2c(/C=C/C(=O)O)cc(CCCCNS(=O)(=O)c3ccccc3)c-2cc1	> 100	16	> 6
CC(C)c1ccc2c(CCCNS(=O)(=O)c3ccccc3)cc(C(=O)O)c-2cc1	> 100	14	> 7
CC(C)c1ccc2c(CCCCCNS(=O)(=O)c3ccccc3)cc(C(=O)O)c-2cc1	> 100	3.4	> 29

Continued, in another order:

IC50 (Oryctolagus cuniculus [1]) [µM]	IC50 (Oryctolagus cuniculus [2]) [µM]	SMILES	Selectivity index [3]
8.7	0.023	CC(C)c1ccc2c(CCCCNS(=O)(=O)c3ccc(Cl)cc3)cc(S(=O)(=O)O)c-2cc1	378
> 100	1.6	CC(C)c1ccc2c(CCCCNS(=O)(=O)c3ccccc3)cc(C(=O)O)c-2cc1	> 63
> 100	3	CC(C)c1ccc2c(CCCCNS(=O)(=O)c3ccccc3)cc(CC(=O)O)c-2cc1	> 33
> 100	1.1	CC(C)c1ccc2c(CCCCNS(=O)(=O)c3ccccc3)cc(S(=O)(=O)O)c-2cc1	> 91
